From ChEMBL document CHEMBL4828755, “A sulfonyl fluoride derivative inhibits EGFRL858R/T790M/C797S by covalent modification of the catalytic lysine” (Eur J Med Chem, 2021)
Calls of active or inactive are those of the source. The rule behind the calls is not given here.

Columns and labels:
[1] = target: T1, Epidermal growth factor receptor (Homo sapiens, UniProt P00533, C797S/L858R/T790M); test: Inhibition of EGFR L858R/T790M/C797S triple mutant (unknown origin) using fluoresceine-labelled poly-GT peptide as substrate incubated for 1 hr by TR-FRET assay
[2] = target: T1, Epidermal growth factor receptor; test: Inhibition of EGFR L858R/T790M/C797S triple mutant (unknown origin) using fluoresceine-labelled poly-GT peptide as substrate preincubated with enzyme for 3 hrs followed by substrate and ATP addition by TR-FRET assay
[3] = target: RAC-beta serine/threonine-protein kinase (Homo sapiens) (UniProt P31751); test: Inhibition of His-tagged full length human recombinant AKT2 expressed in baculovirus expression system at 1 uM by Z'-LYTE assay
In short: (§1)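 Z'-LYTE FRET kinase panel; phosphorylation of a reference peptide measured with ATP at each enzyme's Km. Compounds tested in 1% DMSO at 0.1 and/or 1 μM. Values are means of two independent experiments with standard deviations.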

[4] = target: T2, Aurora kinase A (Homo sapiens) (UniProt O14965); test: Inhibition of His-tagged human full length recombinant AURKA expressed in baculovirus expression system at 1 uM by Z'-LYTE assay; in short: as §1
T2 sequence (whole entry): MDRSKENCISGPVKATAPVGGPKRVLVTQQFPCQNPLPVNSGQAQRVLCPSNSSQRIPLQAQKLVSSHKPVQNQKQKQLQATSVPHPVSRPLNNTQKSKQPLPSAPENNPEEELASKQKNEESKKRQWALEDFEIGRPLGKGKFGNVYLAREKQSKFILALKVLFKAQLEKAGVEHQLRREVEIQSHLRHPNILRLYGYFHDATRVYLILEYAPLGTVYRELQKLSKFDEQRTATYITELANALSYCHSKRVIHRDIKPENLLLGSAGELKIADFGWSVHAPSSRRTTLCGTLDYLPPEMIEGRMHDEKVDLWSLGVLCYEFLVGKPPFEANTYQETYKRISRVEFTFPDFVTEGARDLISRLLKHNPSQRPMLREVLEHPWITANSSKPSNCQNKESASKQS

BaF3 [5] = test: Cytotoxicity against mouse BaF3 cells harboring EGFR L858R/T790M/C797S triple mutant assessed as inhibition of cell proliferation measured after 72 hrs by MTS assay; format: functional, cell-based
In short: (§2)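 Ba/F3 cells carrying the respective EGFR triple mutant, grown in RPMI-1640 with 2 mM glutamine and 10% FBS at 37°C, 5% CO2. Seeded 20000 cells/well and treated the same day with increasing concentrations (DMSO ≤0.1% final). Viability read by MTS after 72 h, expressed as % inhibition versus untreated controls; at least three independent experiments.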

[6] = test system: Epidermal growth factor receptor (Homo sapiens), P00533 [L858R,T790M,C797S]; test: Ratio of IC50 for EGFR L858R/T790M/C797S triple mutant (unknown origin) using fluoresceine-labelled poly-GT peptide as substrate incubated for 1 hr to IC50 for EGFR L858R/T790M/C797S triple mutant (unknown origin) using fluoresceine-labelled poly-GT peptide as substrate preincubated with enzyme for 3 hrs followed by substrate and ATP addition
[7] = test system: Epidermal growth factor receptor (Homo sapiens), P00533 [L858R,T790M,C797S]; test: Irreversible inhibiton of EGFR L858R/T790M/C797S triple mutant (unknown origin) assessed as residual enzyme activity using fluoresceine-labelled poly-GT peptide as substrate preincubated with enzyme for 3 hrs at 10XIC50 followed by 100-fold dilution and measured after 30 mins by rapid dilution assay based TR-FRET analysis; conditions: time 210.0 min
In short: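 It was then diluted 100-fold into Kinase Buffer A containing poly-GT substrate and 9 μM ATP. After 30 min, EDTA quench plus Eu-PY20 were added for 30 min before TR-FRET. Activity is given as % of no-inhibitor control; n = 5.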

[8] = target: RAC-beta serine/threonine-protein kinase (Homo sapiens) (UniProt P31751); test: Inhibition of His-tagged full length human recombinant AKT2 expressed in baculovirus expression system at 100 nM by Z'-LYTE assay; in short: as §1
[9] = target: AMP-activated protein kinase, AMPK (Homo sapiens) (UniProt P54646+O43741+P54619+Q9UGJ0+Q9Y478+Q13131+Q9UGI9); test: Inhibition of human recombinant AMPK at 100 nM by Z'-LYTE assay; format: protein-complex assay; in short: as §1
[10] = target: T2, Aurora kinase A (Homo sapiens); test: Inhibition of His-tagged human full length recombinant AURKA expressed in baculovirus expression system at 100 nM by Z'-LYTE assay; in short: as §1
[11] = target: Cyclin-dependent kinase 2 (Homo sapiens) (UniProt P24941); test: Inhibition of human recombinant CDK2 at 100 nM by Z'-LYTE assay; in short: as §1
[12] = target: Cyclin-dependent kinase 5 (Homo sapiens) (UniProt Q00535); test: Inhibition of GST/His-tagged human full length recombinant CDK5 expressed in baculovirus expression system at 100 nM by Z'-LYTE assay; in short: as §1
[13] = target: Tyrosine-protein kinase Blk (Homo sapiens) (UniProt P51451); test: Inhibition of His-tagged human full length recombinant BLK expressed in baculovirus expression system at 100 nM by Z'-LYTE assay; in short: as §1
[14] = target: Tyrosine-protein kinase Lck (Homo sapiens) (UniProt P06239); test: Inhibition of human recombinant LCK at 100 nM by Z'-LYTE assay; in short: as §1
[15] = target: Proto-oncogene tyrosine-protein kinase Src (Homo sapiens) (UniProt P12931); test: Inhibition of C-terminal His-tagged human recombinant SRC expressed in baculovirus expression system at 100 nM by Z'-LYTE assay; in short: as §1
[16] = test system: Epidermal growth factor receptor (Homo sapiens), P00533 [L858R,T790M,C797S]; test: Inhibition of EGFR L858R/T790M/C797S triple mutant (unknown origin) expressed in mouse Ba/F3 cells assessed as inhibition of EGF-stimulated receptor phosphorylation incubated for 4 hrs followed by EGF stimulation for 10 mins by western blot analysis; format: cell-based; conditions: BaF3, dose 10-1000 nM, time 250.0 min
In short: (§3)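 Ba/F3 cells expressing EGFR L858R/T790M/C797S were treated for 4 h across increasing concentrations (DMSO ≤0.1%), then stimulated with 100 ng/ml EGF for 10 min. Lysates were immunoblotted for pEGFR (Tyr1068), EGFR and actin.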

[17] = test system: Epidermal growth factor receptor (Homo sapiens), P00533 [L858R,T790M,C797S]; test: Inhibition of EGFR L858R/T790M/C797S triple mutant (unknown origin) expressed in mouse Ba/F3 cells assessed as inhibition of EGF-stimulated receptor phosphorylation at 500 nM incubated for 4 hrs followed by EGF stimulation for 10 mins by western blot analysis; format: cell-based; conditions: BaF3, time 250.0 min; in short: as §3
BaF3 [18] = test: Cytotoxicity against mouse BaF3 cells harboring EGFR del19/T790M/C797S triple mutant assessed as inhibition of cell proliferation measured after 72 hrs by MTS assay; format: functional, cell-based; in short: as §2
[19] = target: Fibroblast growth factor receptor 4 (Homo sapiens) (UniProt P22455); test: Inhibition of His-tagged human recombinant FGFR4 ([…] residues) expressed in baculovirus expression system at 100 to 1000 nM by Z'-LYTE assay; conditions: dose 100-1000 nM; in short: as §1
[20] = target: Mitogen-activated protein kinase 14 (Homo sapiens) (UniProt Q16539); test: Inhibition of GST-tagged human full length recombinant p38 alpha expressed in Escherichia coli at 100 to 1000 nM by Z'-LYTE assay; conditions: dose 100-1000 nM
[21] = target: Rho-associated protein kinase 1 (Homo sapiens) (UniProt Q13464); test: Inhibition of GST-tagged human recombinant ROCK1 (1 to 535 residues) expressed in baculovirus expression system at 100 to 1000 nM by Z'-LYTE assay; conditions: dose 100-1000 nM
Sequence of Rho-associated protein kinase 1 (Homo sapiens) (Q13464 2-1354 limits assumed): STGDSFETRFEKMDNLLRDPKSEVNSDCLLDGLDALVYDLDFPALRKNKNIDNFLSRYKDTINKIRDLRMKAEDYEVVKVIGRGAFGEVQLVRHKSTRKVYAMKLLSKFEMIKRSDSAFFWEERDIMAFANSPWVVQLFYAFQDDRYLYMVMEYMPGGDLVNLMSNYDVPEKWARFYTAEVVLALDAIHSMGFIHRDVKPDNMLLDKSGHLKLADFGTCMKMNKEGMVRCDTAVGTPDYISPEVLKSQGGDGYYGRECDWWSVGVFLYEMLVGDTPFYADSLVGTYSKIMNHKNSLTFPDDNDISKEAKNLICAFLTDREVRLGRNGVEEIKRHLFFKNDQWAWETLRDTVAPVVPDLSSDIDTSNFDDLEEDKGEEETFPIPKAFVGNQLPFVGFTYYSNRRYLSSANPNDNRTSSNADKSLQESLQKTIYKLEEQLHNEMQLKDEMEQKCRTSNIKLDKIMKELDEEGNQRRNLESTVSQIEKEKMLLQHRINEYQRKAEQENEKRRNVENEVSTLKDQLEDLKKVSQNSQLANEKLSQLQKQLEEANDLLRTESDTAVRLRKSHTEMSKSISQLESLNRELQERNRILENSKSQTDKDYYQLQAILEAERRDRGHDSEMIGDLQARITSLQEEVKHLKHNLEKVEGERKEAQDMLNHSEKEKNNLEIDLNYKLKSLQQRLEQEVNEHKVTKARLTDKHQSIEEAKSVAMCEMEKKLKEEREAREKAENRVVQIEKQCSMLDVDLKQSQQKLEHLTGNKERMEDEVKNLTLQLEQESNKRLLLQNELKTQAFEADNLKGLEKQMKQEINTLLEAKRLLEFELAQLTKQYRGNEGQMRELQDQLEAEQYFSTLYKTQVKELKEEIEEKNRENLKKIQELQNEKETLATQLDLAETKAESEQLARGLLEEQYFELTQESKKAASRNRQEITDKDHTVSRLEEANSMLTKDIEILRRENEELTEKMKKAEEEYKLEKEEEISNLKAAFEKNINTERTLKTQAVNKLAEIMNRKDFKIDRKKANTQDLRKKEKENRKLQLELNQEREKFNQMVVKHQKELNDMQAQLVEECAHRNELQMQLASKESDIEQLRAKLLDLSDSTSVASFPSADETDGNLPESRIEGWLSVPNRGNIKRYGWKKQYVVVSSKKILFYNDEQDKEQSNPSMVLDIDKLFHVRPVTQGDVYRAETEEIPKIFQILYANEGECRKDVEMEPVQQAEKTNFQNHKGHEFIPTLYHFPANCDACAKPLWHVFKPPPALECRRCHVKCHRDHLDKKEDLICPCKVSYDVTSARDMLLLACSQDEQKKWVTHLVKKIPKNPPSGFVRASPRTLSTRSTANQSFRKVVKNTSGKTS

Sequence of RAC-beta serine/threonine-protein kinase (Homo sapiens) (P31751 whole entry): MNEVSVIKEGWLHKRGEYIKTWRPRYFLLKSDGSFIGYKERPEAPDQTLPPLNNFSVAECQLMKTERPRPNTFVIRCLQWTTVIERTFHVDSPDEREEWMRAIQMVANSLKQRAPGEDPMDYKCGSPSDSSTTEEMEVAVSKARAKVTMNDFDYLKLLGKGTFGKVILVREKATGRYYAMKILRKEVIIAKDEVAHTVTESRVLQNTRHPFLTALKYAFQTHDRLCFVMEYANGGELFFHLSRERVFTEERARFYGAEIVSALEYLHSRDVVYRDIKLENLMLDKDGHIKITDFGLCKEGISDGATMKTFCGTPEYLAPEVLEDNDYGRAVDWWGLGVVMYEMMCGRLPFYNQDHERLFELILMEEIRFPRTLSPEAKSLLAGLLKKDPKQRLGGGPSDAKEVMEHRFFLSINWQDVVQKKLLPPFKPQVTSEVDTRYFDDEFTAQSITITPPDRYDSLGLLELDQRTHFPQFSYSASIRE
Sequence of Proto-oncogene tyrosine-protein kinase Src (Homo sapiens) (P12931 2-536 limits assumed): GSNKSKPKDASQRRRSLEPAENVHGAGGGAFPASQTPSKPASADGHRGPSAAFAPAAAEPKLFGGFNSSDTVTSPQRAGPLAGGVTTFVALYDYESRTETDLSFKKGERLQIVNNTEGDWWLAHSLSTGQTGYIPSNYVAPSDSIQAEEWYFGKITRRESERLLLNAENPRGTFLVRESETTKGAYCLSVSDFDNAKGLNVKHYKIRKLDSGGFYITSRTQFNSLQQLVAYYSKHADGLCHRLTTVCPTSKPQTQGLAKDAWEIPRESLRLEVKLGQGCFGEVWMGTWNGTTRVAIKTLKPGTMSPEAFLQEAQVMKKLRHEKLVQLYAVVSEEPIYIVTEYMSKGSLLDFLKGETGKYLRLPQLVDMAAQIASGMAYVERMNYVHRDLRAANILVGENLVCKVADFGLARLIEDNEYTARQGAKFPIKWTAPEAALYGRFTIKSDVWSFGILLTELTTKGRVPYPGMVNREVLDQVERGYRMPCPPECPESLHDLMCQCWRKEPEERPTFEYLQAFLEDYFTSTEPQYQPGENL
Sequence of Cyclin-dependent kinase 5 (Homo sapiens) (Q00535 whole entry, looked up): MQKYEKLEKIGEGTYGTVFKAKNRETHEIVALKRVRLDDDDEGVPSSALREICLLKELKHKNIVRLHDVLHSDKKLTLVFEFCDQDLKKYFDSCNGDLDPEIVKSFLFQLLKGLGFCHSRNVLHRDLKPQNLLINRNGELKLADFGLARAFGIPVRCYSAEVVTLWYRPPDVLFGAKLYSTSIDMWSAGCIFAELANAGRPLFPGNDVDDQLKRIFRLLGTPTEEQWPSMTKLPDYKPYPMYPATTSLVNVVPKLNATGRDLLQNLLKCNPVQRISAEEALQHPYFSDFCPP
Sequence of Tyrosine-protein kinase Lck (Homo sapiens) (P06239 2-509 limits assumed): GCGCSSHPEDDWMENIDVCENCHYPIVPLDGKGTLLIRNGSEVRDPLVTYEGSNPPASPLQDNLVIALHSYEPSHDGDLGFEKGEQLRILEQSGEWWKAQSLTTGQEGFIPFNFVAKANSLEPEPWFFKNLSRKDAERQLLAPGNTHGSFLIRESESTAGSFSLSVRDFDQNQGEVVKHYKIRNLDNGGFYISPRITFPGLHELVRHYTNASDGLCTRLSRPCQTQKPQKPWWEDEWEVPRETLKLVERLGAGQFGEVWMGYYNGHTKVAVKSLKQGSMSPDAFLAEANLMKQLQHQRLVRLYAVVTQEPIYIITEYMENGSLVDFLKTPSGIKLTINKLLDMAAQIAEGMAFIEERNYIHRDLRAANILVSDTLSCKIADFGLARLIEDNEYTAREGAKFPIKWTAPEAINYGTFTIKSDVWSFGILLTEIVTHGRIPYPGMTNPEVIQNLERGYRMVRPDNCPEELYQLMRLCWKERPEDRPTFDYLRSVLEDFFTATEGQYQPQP
Sequence of Tyrosine-protein kinase Blk (Homo sapiens) (P51451 2-505 limits assumed): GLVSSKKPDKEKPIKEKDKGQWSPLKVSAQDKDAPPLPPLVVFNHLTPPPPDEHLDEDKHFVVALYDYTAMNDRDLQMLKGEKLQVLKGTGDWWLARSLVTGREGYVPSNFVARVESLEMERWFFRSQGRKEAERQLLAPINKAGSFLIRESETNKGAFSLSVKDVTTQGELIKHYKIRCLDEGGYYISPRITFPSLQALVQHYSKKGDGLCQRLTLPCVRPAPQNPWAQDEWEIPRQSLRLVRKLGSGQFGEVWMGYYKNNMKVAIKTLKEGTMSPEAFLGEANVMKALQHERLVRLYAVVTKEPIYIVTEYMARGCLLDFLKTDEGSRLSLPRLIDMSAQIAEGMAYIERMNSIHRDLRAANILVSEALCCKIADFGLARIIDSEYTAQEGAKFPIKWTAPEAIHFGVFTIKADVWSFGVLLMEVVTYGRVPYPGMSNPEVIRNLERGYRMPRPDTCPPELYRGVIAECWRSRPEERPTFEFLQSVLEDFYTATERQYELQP
Sequence of Mitogen-activated protein kinase 14 (Homo sapiens) (Q16539 whole entry, the tested form may be a part): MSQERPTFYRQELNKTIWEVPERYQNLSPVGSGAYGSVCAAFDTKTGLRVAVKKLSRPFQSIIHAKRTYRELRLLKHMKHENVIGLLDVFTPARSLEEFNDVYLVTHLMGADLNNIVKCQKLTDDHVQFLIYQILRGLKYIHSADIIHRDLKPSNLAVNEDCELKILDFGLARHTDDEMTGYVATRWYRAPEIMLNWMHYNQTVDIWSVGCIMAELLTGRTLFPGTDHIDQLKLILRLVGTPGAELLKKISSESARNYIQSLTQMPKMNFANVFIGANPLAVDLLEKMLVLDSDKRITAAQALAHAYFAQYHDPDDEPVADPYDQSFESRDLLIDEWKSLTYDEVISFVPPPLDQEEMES
Sequence of Fibroblast growth factor receptor 4 (Homo sapiens) (P22455 22-802 limits assumed): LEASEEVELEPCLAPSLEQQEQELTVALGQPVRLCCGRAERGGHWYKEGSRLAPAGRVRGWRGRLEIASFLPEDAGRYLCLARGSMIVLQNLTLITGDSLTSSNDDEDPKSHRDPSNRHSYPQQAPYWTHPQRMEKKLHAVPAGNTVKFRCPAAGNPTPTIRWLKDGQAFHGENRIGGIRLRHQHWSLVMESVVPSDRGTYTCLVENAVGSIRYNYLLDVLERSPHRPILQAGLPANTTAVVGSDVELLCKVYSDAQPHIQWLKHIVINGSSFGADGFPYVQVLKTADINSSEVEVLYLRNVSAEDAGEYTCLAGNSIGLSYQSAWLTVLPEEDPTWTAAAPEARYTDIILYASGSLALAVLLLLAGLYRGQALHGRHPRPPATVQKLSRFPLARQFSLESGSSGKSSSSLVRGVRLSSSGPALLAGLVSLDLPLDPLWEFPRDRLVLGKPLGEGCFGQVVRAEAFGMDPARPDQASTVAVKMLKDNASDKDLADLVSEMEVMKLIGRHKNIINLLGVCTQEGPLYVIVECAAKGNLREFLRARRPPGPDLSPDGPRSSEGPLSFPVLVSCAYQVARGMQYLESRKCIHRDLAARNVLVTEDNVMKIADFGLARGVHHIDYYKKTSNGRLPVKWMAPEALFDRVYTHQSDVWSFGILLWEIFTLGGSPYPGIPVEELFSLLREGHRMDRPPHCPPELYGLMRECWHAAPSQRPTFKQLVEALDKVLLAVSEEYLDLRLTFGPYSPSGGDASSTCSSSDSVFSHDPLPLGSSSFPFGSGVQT

For `COc1cc(N2CCN(C(C)=O)CC2)ccc1Nc1ncc(Cl)c(Nc2ccc(NCc3ccc(S(=O)(=O)F)cc3)cc2)n1`, the IC50 [1] was 110 nM, the IC50 [2] was 1.5 nM and the inhibition [3] was 90%. It also gave an inhibition [4] of 100%, an IC50 (BaF3 [5]; BaF3, 72 h) of 500 nM and a Ratio IC50 [6] of 70. For the same molecule, the Activity [7] was less than 25%, the inhibition [8] was “inactive” and the inhibition [9] was “inactive”. For the same molecule, the inhibition [10] was 30%, the inhibition [11] was “inactive” and the inhibition [12] was “inactive”. For the same molecule, the inhibition [13] was “inactive”, the inhibition [14] was “inactive” and the inhibition [15] was “inactive”. For the same molecule, the inhibition [16] was “Dose-Dependent Effect”, the inhibition [17] was 100% and the Activity (BaF3 [18]) was “inactive”.

For `C#CCNC(=O)c1cc(Nc2cc(C3CC3)[nH]n2)nc(N2CCN(Cc3ccc(S(=O)(=O)F)cc3)CC2)n1`, the IC50 [1] was 244 nM, the IC50 [2] was 6 nM and the Activity (BaF3 [5]) was “Active”. The Ratio IC50 [6] was 40, the Activity [7] was less than 25% and the inhibition [8] was “Active”. The inhibition [9] was “Active”, the inhibition [10] was “Active” and the inhibition [11] was “Active”. For the same molecule, the inhibition [12] was “Active”, the inhibition [13] was “Active” and the inhibition [14] was “Active”. For the same molecule, the inhibition [15] was “Active”, the inhibition [19] was “inactive” and the inhibition [20] was “inactive”. The inhibition [21] was “inactive” and the Activity (BaF3 [18]) was “Active”.
